Laboratory results published in ChEMBL document CHEMBL3392973, “Insulin-mimetic selaginellins from Selaginella tamariscina with protein tyrosine phosphatase 1B (PTP1B) inhibitory activity” (J Nat Prod, 2015).
Values joined by “and” are separate entries in the source; they are usually repeats but may differ in a detail not shown here. Identical values can stand only once. Active and inactive are the calls of the source. No cut-off for these calls is given here.

Key:
[1] = target: T1, Tyrosine-protein phosphatase non-receptor type 1 (Homo sapiens, UniProt P18031); test: Mixed-competitive inhibition of human recombinant PTP1B using p-nitrophenylphosphate as substrate by Lineweaver-Burk plot analysis
T1 sequence (P18031 whole entry): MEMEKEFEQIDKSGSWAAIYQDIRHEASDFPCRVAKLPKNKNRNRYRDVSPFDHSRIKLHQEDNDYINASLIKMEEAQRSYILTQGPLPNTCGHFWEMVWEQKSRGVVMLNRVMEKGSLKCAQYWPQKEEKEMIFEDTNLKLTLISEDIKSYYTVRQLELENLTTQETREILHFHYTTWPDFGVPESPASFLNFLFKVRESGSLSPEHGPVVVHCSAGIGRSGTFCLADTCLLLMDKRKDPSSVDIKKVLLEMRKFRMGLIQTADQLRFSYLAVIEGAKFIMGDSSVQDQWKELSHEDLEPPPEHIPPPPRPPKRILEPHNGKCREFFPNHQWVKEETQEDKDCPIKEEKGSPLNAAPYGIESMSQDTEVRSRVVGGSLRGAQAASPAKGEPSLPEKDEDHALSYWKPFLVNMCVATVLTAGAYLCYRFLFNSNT

[2] = Cytotoxicity against mouse NIH/3T3 cells at 50 uM after 48 hrs by MTT assay; settings: nih3t3, 48 h
3T3-L1 (Mus musculus) = test: Induction of 2-NBDG uptake in mouse 3T3-L1 adipocyte cells at 5 uM after 24 hrs measured after 30 mins of 2-NBDG by fluorescence assay
[3] = target: T1, Tyrosine-protein phosphatase non-receptor type 1; test: Inhibition of human recombinant PTP1B using p-nitrophenylphosphate as substrate
Method in brief: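 Human recombinant PTP1B in 50 mM citrate pH 6.0, 0.1 M NaCl, 1 mM EDTA, 1 mM DTT, ± sample, preincubated 10 min at 37 °C. Substrate 2 mM p-NPP, then 20 min at 20 °C, stopped with NaOH, A405. Blank without enzyme corrects for non-enzymatic hydrolysis. IC50 by regression, mean ± SD of three replicates.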

[4] = target: T1, Tyrosine-protein phosphatase non-receptor type 1; test: Uncompetitive inhibition of human recombinant PTP1B using p-nitrophenylphosphate as substrate by Lineweaver-Burk plot analysis
[5] = target: T1, Tyrosine-protein phosphatase non-receptor type 1; test: Noncompetitive inhibition of human recombinant PTP1B using p-nitrophenylphosphate as substrate by Lineweaver-Burk plot analysis

| SMILES | Ki [1] | Activity [2] | Activity (3T3-L1 (Mus musculus)) | IC50 [3] | Ki [4] [µM] | Ki [5] [µM] |
| --- | --- | --- | --- | --- | --- | --- |
| O=C1C=CC(=C(c2ccc(O)cc2)c2c(-c3ccc(O)cc3)ccc(CO)c2C#Cc2ccc(O)cc2)C=C1 | 3 µM and 13.9 µM | Non-toxic | Active | 4.6 µM and 15.9 µM | – | – |
| O=C(O)c1nnc(-c2ccc(-c3ccccc3)cc2)o1 | – | – | – | 0.7 µM | – | – |
| COCc1ccc(-c2ccc(O)cc2O)c(C(O)(c2ccc(O)cc2)c2ccc(O)cc2)c1C#Cc1ccc(O)cc1 | – | Non-toxic | Active | 19.4 µM | 15.1 | – |
| OCc1ccc(-c2ccc(O)cc2O)c(C(O)(c2ccc(O)cc2)c2ccc(O)cc2)c1C#Cc1ccc(O)cc1 | – | Non-toxic | Active | 21.6 µM | – | 10.3 |
| COc1ccc(C(=C2C=CC(=O)C=C2)c2c(-c3ccc(O)cc3)ccc(CO)c2C#Cc2ccc(O)cc2)cc1 | 8.9 µM | – | Active | 11.5 µM | – | – |
